Published values collected from several papers.
Lines come from different studies, so protocols differ.
Genome polyprotein protease: Genome polyprotein, protease (ZIKV, UniProt A0A024B7W1)
Cacna1b: Voltage-dependent N-type calcium channel subunit alpha-1B (Cacna1b, Rattus norvegicus, UniProt Q02294)
MAPKAPK3: MAP kinase-activated protein kinase 3 (MAPKAPK3, Homo sapiens, UniProt Q16644)
NR1H2: Oxysterols receptor LXR-beta (NR1H2, Homo sapiens, UniProt P55055)
HTR7: 5-hydroxytryptamine receptor 7 (HTR7, Homo sapiens, UniProt P34969)
DPP9: Dipeptidyl peptidase 9 (DPP9, Homo sapiens, UniProt Q86TI2)
CTSB: Cathepsin B (CTSB, Homo sapiens, UniProt P07858)

`C#Cc1n[nH]c2c(-c3cn([C@@H](C)c4ccccn4)c(=O)[nH]c3=O)cc(F)cc12` gave an inhibition of -1.7% (Cyclin-dependent kinase 8, with cyclin C (CDK8, Homo sapiens, UniProt P49336); enzyme activity; inhibitor; 0.1 µM).
With `Oc1cc(O)c2c(c1)O[C@H](c1cc(O)c(O)c(O)c1)[C@H](O)C2` the inhibition was 7% (Genome polyprotein protease; enzyme activity; inhibitor; FRET; 100 µM; pH 7).
`C[C@H](C(=O)N[C@H]1COc2ccccc2[C@@H]1S(C)(=O)=O)c1ccc(F)cc1` has an inhibition of 11% (Cacna1b; cell-free assay; 10 µM).
The inhibition of `CCCCCCCCCCCC(=O)OC[C@@H](COP(=O)(O)OCCNC(=O)c1ccc(Cn2c(=O)[nH]c3c(N)nc(OCCOC)nc32)cc1)OC(=O)CCCCCCCCCCC` is reported as -11% (Alpha-1A adrenergic receptor (Adra1a, Rattus norvegicus, UniProt P43140); ligand displacement; radioligand; 10 µM).
For `O=C1c2c(O)cc(O)cc2O[C@H](c2cc(O)c(O)c(O)c2)[C@H]1O`, the inhibition was 23% (Genome polyprotein protease; enzyme activity; inhibitor; FRET; 100 µM; pH 7).
For `COc1cc(Nc2ncc(F)c(Nc3ccc4c(n3)NC(=O)C(C)(C)O4)n2)cc(OC)c1OC`, the inhibition was 70% (Mitogen-activated protein kinase kinase kinase kinase 1 (MAP4K1, Homo sapiens, UniProt Q92918); binding; competition with immobilised ligand; 10 µM).
The inhibition of `Cn1cc(-c2cccc(N3CCc4c(sc5c4CC(C)(C)C5)C3=O)c2CO)cc(Nc2ccncn2)c1=O` is reported as 4% (MAPKAPK3; enzyme activity; inhibitor; 1 µM).
`O=c1c(O)c(-c2ccc(O)c(O)c2)oc2cc(O)cc(O)c12` has an inhibition of 100% (Genome polyprotein protease; enzyme activity; inhibitor; 200 µM; pH 8.5).
`O=C(Nc1cccnn1)N1CCN([C@@H]2CCOc3cc(C(F)(F)F)ccc32)CC1` gave an inhibition of -6% (NR1H2; cell-free assay; 20 µM).
For `CC(C)N1CCC[C@H]1CNC(=O)c1cn(C2CCCC2)c(=O)c2c1c1ccccc1n2C`, the inhibition was 2% (Cacna1b; ligand displacement; radioligand; 10 µM).
The inhibition of `O=C(O)c1cc(O)c(O)c(O)c1` is reported as 15% (Genome polyprotein protease; enzyme activity; inhibitor; FRET; 100 µM; pH 7).
With `N=C(N)c1ccc2cc(OC(=O)c3ccc(N=C(N)N)cc3)ccc2c1` the inhibition was 0% (Ubiquitin carboxyl-terminal hydrolase 14 (USP14, Homo sapiens, UniProt P54578); enzyme activity; inhibitor; 10 µM).
With `C#Cc1n[nH]c2c(-c3cn([C@@H](C)c4ccccc4)c(=O)[nH]c3=O)cc(F)cc12` the inhibition was -0.8% (Dual specificity protein kinase CLK3 (CLK3, Homo sapiens, UniProt P49761); enzyme activity; inhibitor; 0.1 µM).
`O=c1cc(-c2ccccc2)oc2cc(O)cc(O)c12` gave an inhibition of 19% (Genome polyprotein protease; enzyme activity; inhibitor; FRET; 100 µM; pH 7).
`CCN(CC)CCCC[C@H](NC(=O)[C@H](CC(C)C)NC(=O)[C@H](C)NC(=O)[C@H](Cc1ccccc1)NC(=O)c1ccc(C(C)(C)C)cc1)C(=O)N[C@@H](CO)C(=O)OC` gave an inhibition of 8% (HTR7; ligand displacement; radioligand; 10 µM).
With `O=C1N=C(N2CCCCN2)S/C1=C\c1ccc(F)cc1O` the inhibition was < 10% (HTR7; ligand displacement; radioligand; 10 µM).
The inhibition of `N#Cc1ccc(NCCNCC(=O)N2N=CCC2C#N)nc1` (stereo not drawn) is reported as 49% (DPP9; enzyme activity; inhibitor; 1 µM).
`O=c1c(O)c(-c2ccc(O)c(O)c2)oc2cc(O)cc(O)c12` gave an inhibition of 37% (Genome polyprotein protease; enzyme activity; inhibitor; FRET; 100 µM; pH 7).
With `CCOC(=O)c1ccc(OC(=O)CCCCCNC(=N)N)cc1` the inhibition was 14% (DPP9; enzyme activity; inhibitor; 10 µM).
For `Cc1ncc(C)n2nc(/C=C/c3nc(N4CCCC4)cc(N4CCOCC4)n3)nc12`, the inhibition was -19% (NR1H2; cell-free assay; 10 µM).
For `CN(C)C(=O)COC(=O)Cc1ccc(OC(=O)c2ccc(NC(=N)N)cc2)cc1`, the inhibition was 0% (CTSB; enzyme activity; inhibitor; 10 µM).
`OC(CCN1CC=C(c2ccc(F)cc2)CC1)c1ccc(F)c2ccccc12` (stereo not drawn) gave an inhibition of 18% (Plasmepsin II (Plasmodium falciparum, UniProt P46925); enzyme activity; inhibitor; 5 µM).
The inhibition of `CC(C)C[C@H](NC(=O)[C@H]1O[C@@H]1C(=O)O)C(=O)NCCCCN=C(N)N` is reported as 32% (CTSB; enzyme activity; inhibitor; 500 pM).
For `Cn1cc(-c2cc(F)cc(N3CCn4c(cc5c4CCCC5)C3=O)c2CO)cc(Nc2ccc(N3CCN(C4COC4)CC3)cn2)c1=O`, the inhibition was 9% (MAPKAPK3; enzyme activity; inhibitor; 0.1 µM).
